Activity calls are given as the source filed them. No cut-off for these calls is given here.

Results on 18 compounds are retold here after ChEMBL document CHEMBL2401635, “Synthesis and biological properties of novel brefeldin A analogues” (J Med Chem, 2013).

Data set [1] is described as follows: Cytotoxicity against human HeLa R19 cells assessed as reduction of cell viability at 0.5 to 50 uM by MTS assay. In kind it is cell-based. The following applies: hela r19, 50 µM.
Data set [2] can be described thus: Cytostatic activity against human NCI60 cells by SRB assay. The data set is classed as functional. The settings on record: for CC50: read-out: LC50 (the source's name). The procedure, abridged: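 NCI screen: single 10 μM dose first; active compounds then run at five concentrations on the same cell panel to give GI50, TGI and LC50, reported as averages over all cell lines; mean of two 5-dose tests, or one test where noted.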
On the technique in general: Sulforhodamine B stains cellular protein and so reports cell mass.

The test system of data set [3] is Coxsackievirus B3. The data set is described as follows: Antiviral activity against Coxsackievirus B3 infected in human HeLa R19 cells assessed as inhibition of viral replication at 5 to 50 uM after 7 hrs by luciferase reporter gene assay. In kind it is functional, organism-based. The procedure, abridged:
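HeLa R19 subconfluent monolayers infected 30 min at 37 °C with Renilla luciferase-expressing CVB3, MOI 0.1 CCID50; virus replaced by medium with 0.5, 5 or 50 μM compound (5 mM DMSO stock) or matching DMSO. After 7 h, lysed and Renilla luciferase read; triplicates normalized to same-DMSO-dilution controls, shown as means ± SEM on log scale.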
Background: Reporter assays use an easily measured gene product as a stand-in for the process of interest.

A further data set concerns Arabidopsis thaliana. As to the kind of experiment: Induction of morphological changes of golgi apparatus in Arabidopsis thaliana root cells expressing ST-YFP/VHAa1-RFP at 90 uM after 30 mins by confocal laser scanning microscopic analysis. The data set is classed as functional. The procedure, abridged:
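Arabidopsis thaliana stably expressing VHAa1-RFP/N-ST-YFP grown from surface-sterilized seed on half-strength MS, 1% sucrose, 22 °C, 16 h days; roots treated 30 min with 90 μM compound (DMSO solution) in half MS medium, untreated controls; imaged by CLSM with 63× water-immersion objective.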

Data set [4] relates to HeLa. The data set is described as follows: Induction of golgi apparatus disassembly in human HeLa cells at 5 uM after 30 to 60 mins by confocal microscopic analysis. In kind it is functional, cell-based. The procedure, abridged:
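HeLa cells in DMEM, 10% FBS, penicillin/streptomycin, 2 mM L-glutamine, exposed to 5 μM final compound at 37 °C for 30 or 60 min; fixed 4% paraformaldehyde 20 min, NH4Cl quench, 0.5% Triton X-100 permeabilization, 5% BSA block, anti-GM130 (cis Golgi) with Alexa 546 secondary; confocal imaging.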

In data set [5] the test system is HeLa. The data set is described as follows: Induction of golgi apparatus disassembly in human HeLa cells at 5 uM incubated for 60 mins followed by compound washout measured after 2 hrs by confocal microscopic analysis. The data set is classed as functional, cell-based. The procedure, abridged:
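Reassembly: HeLa cells given 5 μM final compound for 60 min at 37 °C, drug removed, then 2 h further in drug-free medium; fixed, anti-GM130 immunolabeled (paraformaldehyde fixation, Triton permeabilization, BSA block, Alexa 546 secondary) and examined by confocal microscopy; untreated medium controls.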

Data set [6] deals with Coxsackievirus B3. As to the kind of experiment: Antiviral activity against Coxsackievirus B3 infected in human HeLa R19 cells assessed as inhibition of viral replication at 0.5 uM after 7 hrs by luciferase reporter gene assay. The data set is classed as functional, organism-based. An outline of the steps: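 HeLa R19 subconfluent monolayers infected 30 min at 37 °C with Renilla luciferase-expressing CVB3 (RLuc-CVB3), MOI 0.1 CCID50; inoculum replaced by medium with compound (0.5, 5 or 50 μM final; 5 mM DMSO stock) or matched DMSO control. After 7 h, cells lysed and Renilla luciferase read as replication measure; triplicates normalized to mean of same-DMSO-dilution controls.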

The test system of another data set is Nicotiana tabacum. The data set is described as follows: Induction of morphological changes of golgi apparatus in tobacco mesophyll protoplast expressing Man1-RFP at 90 uM after 30 mins by confocal laser scanning microscopic analysis. In kind it is functional. An outline of the steps:
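Nicotiana tabacum cv. Petit Havana mesophyll protoplasts transiently expressing cis-Golgi marker Man1-RFP, treated 30 min with 90 μM compound (dissolved in DMSO) in half MS medium, untreated controls; observed by CLSM with 63× water-immersion objective.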

Data set [7] can be described thus: Toxicity in ip dosed mouse. In kind it is organism-based. The following applies: in vivo.

Broadly, the GI50 is the concentration that inhibits growth by half. Broadly, the TGI is the concentration at which net growth stops. Consider `COCC[C@H]1CCC/C=C/[C@@H]2C[C@H](O)C[C@H]2[C@H](O)/C=C/C(=O)O1`, for which the Activity entry in data set [1] was “Non-toxic”. In data set [2], the GI50 was 0.0902 µM, the TGI was 5.78 µM and the CC50 worked out at 42.3 µM. Further, the inhibition entry with Coxsackievirus B3 [3] is “Active”.
Turning to `C=C[C@H]1CCC/C=C/[C@@H]2C[C@H](O)C[C@H]2[C@H](O)/C=C/C(=O)O1`, the Activity result in data set [1] is listed as “Non-toxic”. For the same compound, in the data set on Arabidopsis thaliana, the outcome was Active. Also, in [2], halving of growth (GI50) required 0.0319 µM, total growth inhibition (TGI) required 4.91 µM and the CC50 was determined as 39 µM. In addition, the result with HeLa [4] was Active. The inhibition result in the data set on Coxsackievirus B3 [3] is “Active”.
Consider `O=C1/C=C/[C@@H](O)[C@@H]2C[C@@H](O)C[C@H]2/C=C/CCC[C@H](CCc2cccc3ccccc23)O1`, for which the Activity entry in data set [1] was “Non-toxic”. Further, in data set [2], the GI50 amounted to 0.0739 µM, net growth stopped (TGI) at 2.28 µM and the CC50 amounted to 25.1 µM. Further, the outcome in the data set on HeLa [5] was inactive. Besides, the inhibition result in the data set on Coxsackievirus B3 [3] was “Active”.
`CC[C@H]1CCC/C=C/[C@@H]2C[C@H](O)C[C@H]2[C@H](O)/C=C/C(=O)O1`: the result in the data set on Arabidopsis thaliana was Active. Moreover, in data set [2], it took 0.0446 µM to inhibit growth by half (GI50), the total growth inhibition concentration (TGI) amounted to 5.82 µM and the CC50 was found to be 35.8 µM.
For the compound `O=C1/C=C/[C@@H](O)[C@@H]2C[C@@H](O)C[C@H]2/C=C/CCC[C@H](CCc2ccc(F)cc2)O1`, in data set [1], the Activity entry was “Non-toxic”. The inhibition entry in the data set on Coxsackievirus B3 [3] is “Active”.
As to `O=C1/C=C/[C@@H](O)[C@@H]2C[C@@H](O)C[C@H]2/C=C/CCC[C@H](CCO)O1`, the Activity result in data set [1] was “Non-toxic”. Also, in data set [2], halving of growth (GI50) required 0.178 µM, total growth inhibition (TGI) required 7.69 µM and the CC50 came to 47.6 µM. For the same compound, in the data set with Coxsackievirus B3 [3], the inhibition entry was “Active”.
On to `O=C1/C=C/[C@@H](O)[C@@H]2C[C@@H](O)C[C@H]2/C=C/CCC[C@H](CO)O1`, for which, in data set [2], the GI50 is 2.57 µM, the TGI was 38 µM and the CC50 turned out to be 85.1 µM.
Consider `O=C1/C=C/[C@@H](O)[C@@H]2C[C@@H](O)C[C@H]2/C=C/CCC[C@H](CCc2ccc(C(F)(F)F)cc2)O1`, for which the inhibition result in the data set on Coxsackievirus B3 [6] and in the data set with Coxsackievirus B3 [3] was “Active” in each case. For the same compound, the Activity result in data set [1] was “Non-toxic”. This compound also yielded a GI50 in [2] of 0.212 µM. The same compound gave a total growth inhibition concentration (TGI) in [2] of 5.97 µM. Moreover, the CC50 in data set [2] worked out at 66.2 µM. In the data set on HeLa [5], the result was inactive. Also, the outcome in the data set with HeLa [4] and in the data set with Nicotiana tabacum was Active.
On to `C=C[C@@H]1CCC/C=C/[C@@H]2C[C@H](O)C[C@H]2[C@H](O)/C=C/C(=O)O1`, for which, in [2], the concentration for 50% growth inhibition (GI50) amounted to 0.631 µM, total growth inhibition (TGI) required 17.8 µM and the CC50 is 66.3 µM.
The matching figures for `Nc1ccc(CC[C@H]2CCC/C=C/[C@@H]3C[C@H](O)C[C@H]3[C@H](O)/C=C/C(=O)O2)cc1`: 0.0343 µM, 2.68 µM and 56.3 µM.
By LD50 is commonly meant the dose expected to kill half of the subjects tested. Read a low LD50 as greater toxicity. Regarding `C[C@H]1CCC/C=C/[C@@H]2C[C@H](O)C[C@H]2[C@H](O)/C=C/C(=O)O1` [BREFELDIN A], the inhibition entry in the data set on Coxsackievirus B3 [6] and in the data set on Coxsackievirus B3 [3] was “Active” in each case. Moreover, in [1], the Activity entry is reported as “Non-toxic”. For the same compound, the median lethal dose (LD50) in data set [7] is more than 200 mg/kg. Further, the outcome in the data set on Arabidopsis thaliana, with HeLa [4] and in the data set on Nicotiana tabacum was Active. For the same compound, in data set [2], the 50% growth inhibitory concentration (GI50) was found to be 0.0206 µM. In data set [2], net growth stopped (TGI) at 3.48 µM. Also, in [2], the CC50 was 52.6 µM. The outcome with HeLa [5] was inactive.
Regarding `O=C1/C=C/[C@@H](O)[C@@H]2C[C@@H](O)C[C@H]2/C=C/CCC[C@H](CCc2ccccc2)O1`, in data set [1], the Activity entry is reported as “Non-toxic”. Also, in data set [2], the GI50 is 0.0299 µM, total growth inhibition (TGI) required 2.04 µM and the CC50 worked out at 40 µM. In addition, in the data set on HeLa [5], the outcome was inactive. Moreover, in the data set with Coxsackievirus B3 [3], the inhibition result was “Active”. The outcome in the data set with Nicotiana tabacum was Active.
As for `CC(=O)[C@H]1CCC/C=C/[C@@H]2C[C@H](O)C[C@H]2[C@H](O)/C=C/C(=O)O1`, in data set [1], the Activity result is “Non-toxic”. Besides, in data set [2], the concentration for 50% growth inhibition (GI50) was 0.594 µM, the TGI was 13.3 µM and the CC50 was determined as 61.7 µM. Moreover, the inhibition entry in the data set with Coxsackievirus B3 [3] was “Active”.
`O=C1/C=C/[C@@H](O)[C@@H]2C[C@@H](O)C[C@H]2/C=C/CCC[C@H](CCc2ccc3cccnc3c2)O1`: in data set [2], the 50% growth inhibitory concentration (GI50) turned out to be 0.262 µM, the TGI was found to be 7.61 µM and the CC50 turned out to be 63.9 µM. Also, the outcome in the data set on Nicotiana tabacum was Active.
As to `O=C1/C=C/[C@@H](O)[C@@H]2C[C@@H](O)C[C@H]2/C=C/CCC[C@H](CCOCc2ccccc2)O1`, the Activity result in data set [1] was “Non-toxic”. Further, in data set [2], growth was halved (GI50) at 0.0809 µM, the TGI is 5.05 µM and the CC50 was 35.5 µM. Also, in the data set with Coxsackievirus B3 [3], the inhibition entry is “Active”.
Turning to `O=C1/C=C/[C@@H](O)[C@@H]2C[C@@H](O)C[C@H]2/C=C/CCC[C@H](C(F)(F)F)O1`, in data set [2], growth was halved (GI50) at 0.321 µM, net growth stopped (TGI) at 5.49 µM and the CC50 is 48.2 µM.
With `CC(=O)Nc1ccc(CC[C@H]2CCC/C=C/[C@@H]3C[C@H](O)C[C@H]3[C@H](O)/C=C/C(=O)O2)cc1`, the Activity entry in [1] is given as “Non-toxic”. In addition, in data set [2], the 50% growth inhibitory concentration (GI50) was determined as 0.152 µM, net growth stopped (TGI) at 5.7 µM and the CC50 was determined as 51.6 µM. In addition, the inhibition result in the data set on Coxsackievirus B3 [3] is “Active”. Moreover, in the data set with Nicotiana tabacum, the outcome was Active.
`O=C1/C=C/[C@@H](O)[C@@H]2C[C@@H](O)C[C@H]2/C=C/CCCCO1`: in data set [2], the 50% growth inhibitory concentration (GI50) was 0.631 µM, net growth stopped (TGI) at 20.9 µM and the CC50 stood at 69.2 µM.
